The values that follow come from ChEMBL document CHEMBL1926556, “Synthesis and biological activities of 2-[(heteroaryl)methyl]imidazolines” (Bioorg Med Chem, 2012).

Calls of active or inactive are those of the source. No cut-off for these calls is given here.

For orientation: Ki means a dissociation constant, usually derived from enzyme kinetics or from competition with a known ligand. Broadly, the IC50 is the concentration that gives 50% inhibition.

Assay [1] addresses T1, Adrenergic receptor alpha-1 (Rattus norvegicus, UniProt P15823+P23944+P43140).
T1 sequence (P15823 whole entry): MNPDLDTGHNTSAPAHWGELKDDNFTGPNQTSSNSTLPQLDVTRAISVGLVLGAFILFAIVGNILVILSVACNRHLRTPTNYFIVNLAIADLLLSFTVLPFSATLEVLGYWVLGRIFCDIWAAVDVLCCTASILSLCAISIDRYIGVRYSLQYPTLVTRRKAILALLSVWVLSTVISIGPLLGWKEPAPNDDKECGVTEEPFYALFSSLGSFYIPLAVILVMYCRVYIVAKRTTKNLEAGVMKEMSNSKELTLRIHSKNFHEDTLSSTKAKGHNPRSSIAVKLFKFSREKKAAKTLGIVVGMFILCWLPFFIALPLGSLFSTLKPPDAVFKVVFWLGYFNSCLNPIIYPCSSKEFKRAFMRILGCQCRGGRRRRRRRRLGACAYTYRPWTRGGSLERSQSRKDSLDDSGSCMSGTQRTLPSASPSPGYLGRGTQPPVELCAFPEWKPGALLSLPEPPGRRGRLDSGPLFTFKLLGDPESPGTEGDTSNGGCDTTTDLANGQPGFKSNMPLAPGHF
T1 sequence (P23944 whole entry): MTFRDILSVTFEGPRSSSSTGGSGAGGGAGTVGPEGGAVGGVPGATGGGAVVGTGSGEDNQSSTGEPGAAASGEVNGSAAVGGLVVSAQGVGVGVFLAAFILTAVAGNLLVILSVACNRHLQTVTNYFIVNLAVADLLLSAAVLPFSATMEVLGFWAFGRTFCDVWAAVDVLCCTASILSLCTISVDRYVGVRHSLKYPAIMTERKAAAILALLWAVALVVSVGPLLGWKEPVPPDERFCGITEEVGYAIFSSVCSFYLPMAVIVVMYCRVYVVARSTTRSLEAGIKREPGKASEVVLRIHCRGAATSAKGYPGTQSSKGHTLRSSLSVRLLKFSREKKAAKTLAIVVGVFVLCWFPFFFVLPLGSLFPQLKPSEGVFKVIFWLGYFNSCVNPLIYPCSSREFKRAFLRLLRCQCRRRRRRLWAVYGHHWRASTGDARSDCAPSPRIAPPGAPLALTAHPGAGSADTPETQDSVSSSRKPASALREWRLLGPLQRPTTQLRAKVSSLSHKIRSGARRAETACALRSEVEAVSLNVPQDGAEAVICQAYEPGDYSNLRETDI
T1 sequence (P43140 whole entry): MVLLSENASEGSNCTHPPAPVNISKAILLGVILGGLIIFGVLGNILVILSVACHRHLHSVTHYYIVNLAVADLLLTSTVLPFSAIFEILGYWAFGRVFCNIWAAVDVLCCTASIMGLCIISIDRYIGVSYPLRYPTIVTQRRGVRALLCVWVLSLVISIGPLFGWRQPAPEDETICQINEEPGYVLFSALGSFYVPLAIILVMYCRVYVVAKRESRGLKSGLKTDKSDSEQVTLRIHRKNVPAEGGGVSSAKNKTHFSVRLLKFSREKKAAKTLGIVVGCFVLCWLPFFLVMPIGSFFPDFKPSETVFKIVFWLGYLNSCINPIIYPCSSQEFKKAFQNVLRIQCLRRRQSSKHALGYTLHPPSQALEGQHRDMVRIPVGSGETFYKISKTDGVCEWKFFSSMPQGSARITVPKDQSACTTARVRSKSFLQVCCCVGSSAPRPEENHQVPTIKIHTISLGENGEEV
Nature of the assay: Displacement of [3H]prazosin from adrenoceptor alpha1 in Sprague-Dawley rat brain after 45 mins by scintillation counting. Summed up:
(§1)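 Crude P2 membranes from male Sprague–Dawley rat brain (250–280 g), 0.2–0.3 mg protein. Radioligand 1 nM: [3H]2BFI for I2, [3H]prazosin for α1, [3H]RX821002 for α2. Non-specific binding defined by 10 µM BU224 (I2), 10 µM phenylephrine (α1) or 10 µM rauwolscine (α2). 11 concentrations from 0.01 nM to 100 µM, triplicate, 45 min at RT. Filtration and scintillation counting; Ki by Cheng–Prusoff.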
(In general: In a radioligand displacement assay an active substance lowers the binding of a labelled ligand.)

The next assay addresses Nischarin (Rattus norvegicus, UniProt Q4G017). Description: Displacement of [3H]clonidine from imidazoline I1 receptor in Sprague-Dawley rat kidney membranes after 45 mins by scintillation counting. It is filed as cell membranes, Membrane. Summed up:
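Crude P2 membranes from male Sprague–Dawley rat kidney, 0.2–0.5 mg protein. […] Specific binding defined by 10 µM rilmenidine. 11 concentrations from 0.01 to 100 µM, 50 mM Tris-HCl pH 7.4, 45 min at RT. Filtration and scintillation counting; IC50.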

Assay [2] concerns the target T2, Adrenergic receptor alpha-2 (Rattus norvegicus, UniProt P22086+P19328+P22909).
T2 sequence (P22086 whole entry): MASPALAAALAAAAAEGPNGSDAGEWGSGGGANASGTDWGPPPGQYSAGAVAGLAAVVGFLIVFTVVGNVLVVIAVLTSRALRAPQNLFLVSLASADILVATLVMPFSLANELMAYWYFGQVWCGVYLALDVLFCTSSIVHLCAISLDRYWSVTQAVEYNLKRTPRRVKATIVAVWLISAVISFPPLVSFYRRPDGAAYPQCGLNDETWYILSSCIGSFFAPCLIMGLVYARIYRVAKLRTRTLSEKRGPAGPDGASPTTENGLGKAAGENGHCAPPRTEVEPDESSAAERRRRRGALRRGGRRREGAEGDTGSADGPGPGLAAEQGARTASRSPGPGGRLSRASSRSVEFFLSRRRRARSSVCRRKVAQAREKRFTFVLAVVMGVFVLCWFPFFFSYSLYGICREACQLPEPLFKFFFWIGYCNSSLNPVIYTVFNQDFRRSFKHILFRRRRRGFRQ
T2 sequence (P19328 whole entry): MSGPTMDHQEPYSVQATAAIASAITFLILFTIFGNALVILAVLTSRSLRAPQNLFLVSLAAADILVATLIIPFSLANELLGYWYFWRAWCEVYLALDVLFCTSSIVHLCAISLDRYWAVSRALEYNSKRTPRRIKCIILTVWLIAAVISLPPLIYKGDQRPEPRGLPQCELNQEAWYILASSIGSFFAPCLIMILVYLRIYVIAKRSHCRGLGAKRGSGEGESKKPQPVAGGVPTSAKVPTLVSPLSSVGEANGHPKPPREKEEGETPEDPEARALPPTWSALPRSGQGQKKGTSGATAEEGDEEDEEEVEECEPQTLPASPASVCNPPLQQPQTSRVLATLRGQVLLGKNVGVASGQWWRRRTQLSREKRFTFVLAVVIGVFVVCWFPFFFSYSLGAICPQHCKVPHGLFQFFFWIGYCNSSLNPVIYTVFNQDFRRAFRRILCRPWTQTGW
T2 sequence (P22909 whole entry): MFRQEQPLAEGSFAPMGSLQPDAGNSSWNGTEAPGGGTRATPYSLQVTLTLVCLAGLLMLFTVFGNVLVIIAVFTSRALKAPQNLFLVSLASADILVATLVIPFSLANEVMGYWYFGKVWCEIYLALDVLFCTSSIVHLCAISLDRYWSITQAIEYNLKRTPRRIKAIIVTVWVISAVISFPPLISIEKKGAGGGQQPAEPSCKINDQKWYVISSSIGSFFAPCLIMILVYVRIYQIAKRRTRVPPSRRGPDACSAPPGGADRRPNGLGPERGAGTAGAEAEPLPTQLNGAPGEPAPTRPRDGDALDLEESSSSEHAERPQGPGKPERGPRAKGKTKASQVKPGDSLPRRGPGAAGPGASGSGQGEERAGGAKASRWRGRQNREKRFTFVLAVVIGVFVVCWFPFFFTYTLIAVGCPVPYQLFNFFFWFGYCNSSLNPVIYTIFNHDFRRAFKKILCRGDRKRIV
Nature of the assay: Displacement of […] from adrenoceptor alpha2 in Sprague-Dawley rat brain membranes after 45 mins by scintillation counting. In kind it is cell membranes, Membrane. The method in brief:
as §1

The species entered for a further assay is Rattus norvegicus. Description: Displacement of [3H]BFI from imidazoline I2 in Sprague-Dawley rat brain membranes at 1 X 10^6 after 45 mins by scintillation counting. In kind it is cell membranes. Particulars: Membrane.

Chain of Nischarin (Q4G017 whole entry): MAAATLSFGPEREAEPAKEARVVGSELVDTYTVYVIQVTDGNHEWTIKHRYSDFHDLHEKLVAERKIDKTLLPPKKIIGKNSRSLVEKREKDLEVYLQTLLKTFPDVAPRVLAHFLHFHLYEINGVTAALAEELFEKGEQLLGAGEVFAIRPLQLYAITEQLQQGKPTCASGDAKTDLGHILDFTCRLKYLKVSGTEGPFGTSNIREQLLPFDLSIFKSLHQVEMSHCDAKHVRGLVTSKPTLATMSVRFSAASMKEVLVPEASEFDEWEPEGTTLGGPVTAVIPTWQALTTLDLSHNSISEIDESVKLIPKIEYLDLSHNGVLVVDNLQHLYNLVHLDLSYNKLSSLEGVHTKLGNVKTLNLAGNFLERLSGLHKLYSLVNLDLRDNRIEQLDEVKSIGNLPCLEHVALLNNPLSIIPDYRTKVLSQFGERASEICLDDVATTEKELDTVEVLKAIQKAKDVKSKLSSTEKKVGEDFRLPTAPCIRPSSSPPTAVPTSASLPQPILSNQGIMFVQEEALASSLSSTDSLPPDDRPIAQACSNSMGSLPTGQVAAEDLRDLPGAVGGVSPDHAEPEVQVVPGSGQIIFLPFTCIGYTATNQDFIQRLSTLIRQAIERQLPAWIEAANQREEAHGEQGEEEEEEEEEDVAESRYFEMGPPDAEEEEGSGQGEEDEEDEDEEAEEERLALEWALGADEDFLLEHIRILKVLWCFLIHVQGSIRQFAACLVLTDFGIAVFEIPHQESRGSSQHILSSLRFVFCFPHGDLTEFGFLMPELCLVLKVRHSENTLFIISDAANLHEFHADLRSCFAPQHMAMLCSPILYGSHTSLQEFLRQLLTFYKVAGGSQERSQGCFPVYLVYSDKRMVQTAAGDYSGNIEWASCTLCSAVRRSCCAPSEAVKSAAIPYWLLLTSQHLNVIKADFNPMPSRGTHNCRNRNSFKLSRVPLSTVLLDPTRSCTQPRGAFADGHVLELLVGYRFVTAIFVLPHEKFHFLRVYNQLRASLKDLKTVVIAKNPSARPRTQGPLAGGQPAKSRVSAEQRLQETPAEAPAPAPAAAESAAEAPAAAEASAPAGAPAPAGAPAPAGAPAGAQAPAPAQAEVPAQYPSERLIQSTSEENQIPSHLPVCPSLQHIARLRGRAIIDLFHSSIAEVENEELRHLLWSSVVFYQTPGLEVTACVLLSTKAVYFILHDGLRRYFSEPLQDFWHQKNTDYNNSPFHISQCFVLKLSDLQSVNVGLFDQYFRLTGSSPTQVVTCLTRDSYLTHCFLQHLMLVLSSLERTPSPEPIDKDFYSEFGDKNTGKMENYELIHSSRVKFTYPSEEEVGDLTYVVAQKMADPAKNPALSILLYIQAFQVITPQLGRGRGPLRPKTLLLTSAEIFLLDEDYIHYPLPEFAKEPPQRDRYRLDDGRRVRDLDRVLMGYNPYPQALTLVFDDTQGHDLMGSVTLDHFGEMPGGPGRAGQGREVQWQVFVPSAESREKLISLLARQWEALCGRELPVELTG

On to `Cl.Cl.c1ccc(-c2nc3ccccc3n2CC2=NCCN2)cc1`, for which the Ki was found to be 1.11 µM in assay [1] and 7.44 µM in assay [2]. Also, on Nischarin, the IC50 was 28.1 µM. Besides, the result in the assay filed under Rattus norvegicus was inactive.
